# Assay results as given in the RNAGym collection of RNA variant scans (doi:10.1126/science.aae0568).
# Fewer inactive variants are shown than the library holds.
# B1: tRNA (parent)
# chain: GUUCCGUUGGCGUAAUGGUAACGCGUCUCCCUCCUAAGGAGAAGACUGCGGGUUCGAGUCCCGUACGGAACG
# Variants of: B1
# Assay: yeast fitness relative to wild type (ratio to wild type); higher = fitter; tRNA-Arg(CCU), competitive growth, 37 C, YPD
# Procedure, shortened: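 Amplicons of the tRNA-Arg(CCU) gene were sequenced, 100-nucleotide paired-end, from the start population and from each end population of a pooled yeast competition. The competition, in six parallel replicates, lasted 24 hours in YPD at 37°C. Fitness relative to wild type was calculated from changes in genotype frequencies. Genotypes had to have ≥ 100 starting reads, and estimates < 0.5 were set to 0.5.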
row,Variant,yeast fitness
1,GUUCCGUUGGCGGAAUGGUAACGAGUCUCCCUCCUAAGGAGAAGGCUGCGGGUUGGAGUCCCGUACGGAACG [U13G C24A A45G C55G],0.622
2,GUUCCGUUGGCGGAAUGGUAACGGGUCUCCCUCCUAAGGAGAAGACUGCGGGUUCGAGUCCCGUACGGAACG [U13G C24G],0.539
3,GUUCCGUUGGCGGAAUGGUAACGUGUCUCCCUCAUAAGGAGAAGACUGUGGGUUCGAGUCCCAUACGGAACG [U13G C24U C34A C49U G63A],0.554
4,GUUCCGUUGGCGGAAUGGUAACGUGUCACCCUCCUAAGGAGGAGACUGCGGGUUCGAGUCCCGUACGGAACG [U13G C24U U28A A42G],≤ 0.5
5,GUUCCGUUGGCGGAAUGGUAACGCGUAUCCCUCCUAAGGAGAAGACUGCGGCUUAGAGUCCGGUACGGAACG [U13G C27A G52C C55A C62G],0.601
6,GUUCCGUUGGCGGAAUGGUAACGCGUAACCCUUCUAAGGAGAAGACUGCGGGUUCGAGUCCCGUACGGAACG [U13G C27A U28A C33U],≤ 0.5
7,GUUCCGUUGGCGGAAUGGUAACGCGUGUCCCUCCUAAGGAGAAGACUGCGGGUUCGAGUCCCGUACGGAACG [U13G C27G],0.537
8,GUUCCGUUGGCGGAAUGGUAACGCGUCUACCUCCUAAGGAGAAGACUGCGGGUUCGAGUCCCGUACGGAACG [U13G C29A],0.571
9,GUUCCGUUGGCGGAAUGGUAACGCGUCUUCCUCCUAAGGAGAAGACUGCGGGUUCGAGUCCCGUACGGAACG [U13G C29U],0.769
10,GUUCCGUUGGCGGAAUGGUAACGCGUCUUCUUCCAAAGGAGAAGACUGCGGGUUCGCGUCCCGUACGGAACG [U13G C29U C31U U35A A57C],≤ 0.5
11,GUUCCGUUGGCGGAAUGGUAACGCGUCUUCCUUCUAAGGAGAAGACUGCGGGUUCGAGUCCCGUACGGAACG [U13G C29U C33U],0.57
12,GUUCCGUUGGCGGAAUGGUAACGCGUCUUCCUUCUAAGGAGAAGACUGCGGGUUCGAGUCCCGUACAGAACG [U13G C29U C33U G67A],≤ 0.5
13,GUUCCGUUGGCGGAAUGGUAACGCGUCUUCCUCCUAAGGAGAAGACUGCGGGUUCGAGUCCCGUACGCAACG [U13G C29U G68C],≤ 0.5
14,GUUCCGUUGGCGGAAUGGUAACGCGUCUCACUCCUAAGGAGAAGACUGCGGGUUCGAGUCCCGUUCGGCACG [U13G C30A A65U A69C],≤ 0.5
15,GUUCCGUUGGCGGAAUGGUAACGCGUCUCGCUCCUAAGGGGAAGACUGCGGGUUCGAGUCCCGUACGGAACG [U13G C30G A40G],≤ 0.5
16,GUUCCGUUGGCGGAAUGGUAACGCGUCUCCAUCCUAAGGAGAAGACUGCGGGUUCGUGUCCCGUACGGAACG [U13G C31A A57U],≤ 0.5
17,GUUCCGUUGGCGGAAUGGUAACGCGUCUCCAUCCUAAGGAGAAGACUGCGGGUUCGAGUCCCGUAUGGAACG [U13G C31A C66U],0.814
18,GUUCCGUUGGCGGAAUGGUAACGCGUCUCCUUCCAAAGGAGAAGACUGCGGGUUCGCGUCCCGUACGGAACG [U13G C31U U35A A57C],0.61
19,GUUCCGUUGGCGGAAUGGUAACGCGUCUCCUUCCAAAGGAGAAGACUGCGAGUUCGAGUCCCGUACGGUGCG [U13G C31U U35A G51A A69U A70G],≤ 0.5

row,Variant,yeast fitness
1,GUUCCGUUGGCGGAAUGGUAACGCGUCUCCCUGCUAAGGAGAAGACUGCGGGUUCGAGUCCCGUACGGAACG [U13G C33G],0.51
2,GUUCCGUUGGCGGAAUGGUAACGCGUCUCCCUGCUAAGGGGAAGACUGCGGGUUCGAGUACCGUACGGAACG [U13G C33G A40G C60A],≤ 0.5
3,GUUCCGUUGGCGGAAUGGUAACGCGUCUCCCUUCUAAGGAGAAGACUGCGGGUUCGAGUCCCGUACGGAACG [U13G C33U],0.671
4,GUUCCGUUGGCGGAAUGGUAACGCGUCUCCCUCCUAAGGAGAAGAUUGCGGGUUCGAGUCCCGUACGGAACG [U13G C46U],0.895
5,GUUCCGUUGGCGGAAUGGUAACGCGUCUCCCUCCUAAGGAGAAGAUUGCGGGAUCGAGUCCCGUACGGAACG [U13G C46U U53A],≤ 0.5
6,GUUCCGUUGGCGGAAUGGUAACGCGUCUCCCUCCUAAGGAGAAGACUGAGGGUUUGAGUUUCGUACGGAACG [U13G C49A C55U C60U C61U],≤ 0.5
7,GUUCCGUUGGCGGAAUGGUAACGCGUCUCCCUCCUAAGGAGAAGACUGAGGCUUCGAGUCCCGUACGGAACG [U13G C49A G52C],≤ 0.5
8,GUUCCGUUGGCGGAAUGGUAACGCGUCUCCCUCCUAAGGAGAAGACUGGCGGUUCGAGUGCAGUACGGAACG [U13G C49G G50C C60G C62A],≤ 0.5
9,GUUCCGUUGGCGGAAUGGUAACGCGUCUCCCUCCUAAGGAGAAGACUGUGGGUUCGAGUCCCGUACGGAACG [U13G C49U],0.693
10,GUUCCGUUGGCGGAAUGGUAACGCGUCUCCCUCCUAAGGAGAAGACUGUGGGUUCGAGCCCCGUACGGAACG [U13G C49U U59C],≤ 0.5
11,GUUCCGUUGGCGGAAUGGUAACGCGUCUCCCUCCUAAGGAGAAGACUGCGGGUUGGAGUACCGUACGGAACG [U13G C55G C60A],≤ 0.5
12,GUUCCGUUGGCGGAAUGGUAACGCGUCUCCCUCCUAAGGAGAAGACUGCGGGUUCGAGUCCGGUACGGAACG [U13G C62G],0.726
13,GUUCCGUUGGCGGAAUGGUAACGCGUCUCCCUCCUAAGGAGAAGACUGCGGGUUCGAGUCCUGUACGGAACG [U13G C62U],0.92
14,GUUCCGUUGGCGGAAUGGUAACGCGUCUCCCUCCUAAGGAGAAGACUGCGGGUUCGAGUCCCGUAUGGAACG [U13G C66U],0.818
15,GUUCCGUUGGCGGAAUGAUAACGCGUCUCCCUCCUAAGCAGAAGACUGCGGGUUCGAGUCCCGUACGGUACG [U13G G18A G39C A69U],≤ 0.5
16,GUUCCGUUGGCGGAAUGGUAACCCGUCUCCCUCCUAAGGAGACGACUGCGGGUUCGAGUCCCGUACGGAACG [U13G G23C A43C],0.584
17,GUUCCGUUGGCGGAAUGGUAACGCAUCUCCCUCCUAAGGAGAAGACUGCGGGUUCGAGUCCCGUACGGAACG [U13G G25A],0.973
18,GUUCCGUUGGCGGAAUGGUAACGCAUCUCCCUCCUAAGGAGAAGACUGCGGGUUCGAGUCCCGUACGGUACG [U13G G25A A69U],0.798
19,GUUCCGUUGGCGGAAUGGUAACGCGUCUCCCUCCUAACGAGAAGACUGCGGGUUCGAGUCCCGUACGGAACG [U13G G38C],0.757
